In brackets after ≈: the same amount, converted by molar mass.
What was measured:
[1] = tested on: Human immunodeficiency virus 1; assay: Antiviral activity against HIV1 3B in human MT4 cells assessed as protection against virus-induced cytopathogenicity by MTT assay; type: functional, organism-based; design: Activity: concentration or dose not given beside the values; details: for IC50: Human immunodeficiency virus 1, 3B, MT4
In short: (§1)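 MT-4 cells at 6 × 10⁵ cells/ml infected with HIV-1 IIIB or HIV-2 ROD at 100–300 CCID50; compounds in serial five-fold dilutions, triplicate mock- and virus-infected wells. MTT viability read at 540 and 690 nm after 5 days, median OD of three wells; EC50 = 50% protection from viral cytopathic effect.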

[2] = tested on: Human immunodeficiency virus 2; assay: Antiviral activity against HIV2 ROD in human MT4 cells assessed as protection against virus-induced cytopathogenicity by MTT assay; type: functional, organism-based; design: Activity: concentration or dose not given beside the values; details: for IC50: Human immunodeficiency virus 2, ROD, MT4; in short: as §1
[3] = Cytotoxicity against human MT4 cells by MTT assay; type: cell-based
In short: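 Mock-infected MT-4 cells (6 × 10⁵ cells/ml) with serial five-fold compound dilutions in triplicate; MTT reduction read at 540 and 690 nm after 5 days, median OD of three wells; CC50 = concentration reducing OD540 of mock-infected control by 50%.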

[4] = Cytotoxicity against human HeLa cells; type: cell-based
In short: (§2)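 Uninfected cell cultures exposed to test compounds alongside antiviral assays; minimum cytotoxic concentration (MCC) = concentration causing a microscopically detectable alteration of cell morphology.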

[5] = tested on: Vesicular stomatitis virus; assay: Antiviral activity against vesicular stomatitis virus in human HeLa cells assessed as inhibition of virus-induced cytopathogenicity; type: functional
In short: (§3)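 Confluent cell monolayers (E6SM, HEL, HeLa or Vero, per line) inoculated with 100 CCID50 virus; 1 h adsorption, residual virus removed, then incubated with compound at 400, 200, 100 … µg/ml. Cytopathicity scored once complete in untreated virus controls; MIC = concentration inhibiting virus-induced cytopathicity.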

Coxsackievirus B4 [6] = assay: Antiviral activity against Coxsackie virus B4 in human HeLa cells assessed as inhibition of virus-induced cytopathogenicity; type: functional; details: Enterovirus B; in short: as §3
[7] = tested on: Respiratory syncytial virus; assay: Antiviral activity against respiratory syncytial virus in human HeLa cells assessed as inhibition of virus-induced cytopathogenicity; type: functional; in short: as §3
[8] = Cytotoxicity against human E6SM cells; type: cell-based; details: E6SM cells; in short: as §2
[9] = Cytotoxicity against human HEL cells assessed as alteration of cell morphology; type: cell-based; in short: as §2
Human alphaherpesvirus 1 [10] = assay: Antiviral activity against HSV1 KOS in human E6SM cells assessed as reduction of virus-induced cytopathogenicity; type: functional; details: Human alphaherpesvirus 1, KOS; in short: as §3
Human alphaherpesvirus 1 [11] = assay: Antiviral activity against HSV1 KOS in human HEL cells assessed as reduction of virus-induced cytopathogenicity; type: functional; details: Human alphaherpesvirus 1, KOS; in short: as §3
Human alphaherpesvirus 2 [12] = assay: Antiviral activity against HSV2 G in human E6SM cells assessed as reduction of virus-induced cytopathogenicity; type: functional; details: Human alphaherpesvirus 2, G; in short: as §3
Human alphaherpesvirus 2 [13] = assay: Antiviral activity against HSV2 G in human HEL cells assessed as reduction of virus-induced cytopathogenicity; type: functional; details: Human alphaherpesvirus 2, G; in short: as §3
[14] = tested on: Vesicular stomatitis virus; assay: Antiviral activity against in Vesicular stomatitis virus in human E6SM cells assessed as reduction of virus-induced cytopathogenicity; type: functional; in short: as §3
[15] = tested on: Vesicular stomatitis virus; assay: Antiviral activity against in Vesicular stomatitis virus in human HEL cells assessed as reduction of virus-induced cytopathogenicity; type: functional; in short: as §3
Human alphaherpesvirus 1 [16] = assay: Antiviral activity against thymidine kinase deficient and acyclovir resistant HSV1 KOS in human E6SM cells assessed as reduction of virus-induced cytopathogenicity; type: functional; details: Human alphaherpesvirus 1, KOS; in short: as §3
Human alphaherpesvirus 1 [17] = assay: Antiviral activity against thymidine kinase deficient and acyclovir resistant HSV1 KOS in human HEL cells assessed as reduction of virus-induced cytopathogenicity; type: functional; details: Human alphaherpesvirus 1, KOS; in short: as §3
Vero = assay: Cytotoxicity against african green monkey Vero cells; type: cell-based; details: chlorocebus sabaeus; in short: as §2
Coxsackievirus B4 [18] = assay: Antiviral activity against Coxsackie virus B4 in african green monkey Vero cells assessed as reduction of virus-induced cytopathogenicity; type: functional; details: Enterovirus B; in short: as §3
Punta Toro virus = assay: Antiviral activity against Punta Toro virus in african green monkey Vero cells assessed as reduction of virus-induced cytopathogenicity; type: functional; in short: as §3
Human betaherpesvirus 5 [19] = assay: Antiviral activity against human cytomegalovirus AD169 infected HEL cells assessed as reduction in virus plaque formation; type: functional, organism-based; details: Human betaherpesvirus 5, AD169, HEL
Human betaherpesvirus 5 [20] = assay: Antiviral activity against human cytomegalovirus Davis infected HEL cells assessed as reduction in virus plaque formation; type: functional, organism-based; details: Human betaherpesvirus 5, Davis
Human alphaherpesvirus 3 [21] = assay: Antiviral activity against TK+ VZV OKA infected HEL cells assessed as reduction in virus plaque formation; type: functional, organism-based; details: Human alphaherpesvirus 3, OKA
Human alphaherpesvirus 3 [22] = assay: Antiviral activity against TK- VZV 07/1 infected HEL cells assessed as reduction in virus plaque formation; type: functional, organism-based; details: Human alphaherpesvirus 3, 07/1, HEL
Human respirovirus 3 = assay: Antiviral activity against Parainfluenza 3 virus in african green monkey Vero cells assessed as reduction of virus-induced cytopathogenicity; type: functional; in short: as §3
[23] = tested on: Mammalian orthoreovirus 1; assay: Antiviral activity against Reo virus 1 in african green monkey Vero cells assessed as reduction of virus-induced cytopathogenicity; type: functional; in short: as §3
Sindbis virus = assay: Antiviral activity against Sindbis virus in african green monkey Vero cells assessed as reduction of virus-induced cytopathogenicity; type: functional; in short: as §3
[24] = Cytotoxicity against human HEL cells assessed as reduction of cell growth; type: cell-based
In short: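 HEL cells; CC50 = compound concentration reducing cell growth by 50%.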

Compound | Activity [1] [%] | IC50 [1] [µg/mL] | Activity [2] [%] | IC50 [2] [µg/mL] | CC50 [3] [µg/mL] | MCC [4] [µg/mL] | MIC [5] [µg/mL] | MCC [8] [µg/mL] | MCC [9] [µg/mL] | MIC (Human alphaherpesvirus 1 [10]) [µg/mL] | MIC (Human alphaherpesvirus 1 [11]) [µg/mL] | MIC (Human alphaherpesvirus 2 [12]) [µg/mL] | MIC (Human alphaherpesvirus 2 [13]) [µg/mL] | MIC [14] [µg/mL] | MIC [15] [µg/mL] | MIC (Human alphaherpesvirus 1 [16]) [µg/mL] | MIC (Human alphaherpesvirus 1 [17]) [µg/mL] | EC50 (Human betaherpesvirus 5 [19]) [µg/mL] | EC50 (Human betaherpesvirus 5 [20]) [µg/mL] | CC50 [24] [µg/mL] | other results
C=CCNC(=S)Nc1ccc(OCc2n[nH]c(=S)n2C)cc1 | 1.5 | > 107 | 3 | > 114 | ≥ 107 | 400 | > 80 | > 400 | > 400 | > 400 | > 400 | 240 (≈ 715 µM) | 240 (≈ 715 µM) | > 400 | > 400 | 240 (≈ 715 µM) | 240 (≈ 715 µM) | > 100 | > 100 | > 50 | MIC (Coxsackievirus B4 [6]): > 80 µg/mL; MIC [7]: > 80 µg/mL; Activity (Vero): 400 µg/mL; MIC (Coxsackievirus B4 [18]): 48 µg/mL (≈ 143 µM); MIC (Punta Toro virus): > 80 µg/mL; EC50 (Human alphaherpesvirus 3 [21]): > 100 µg/mL; EC50 (Human alphaherpesvirus 3 [22]): > 100 µg/mL; MIC (Human respirovirus 3): > 80 µg/mL; MIC [23]: > 80 µg/mL; MIC (Sindbis virus): > 80 µg/mL
CNC(=S)Nc1ccc(OCc2n[nH]c(=S)n2-c2ccccc2)cc1 | 0.5 | > 83.5 | 2 | > 113 | ≥ 83.5 | 400 | > 80 | > 400 | > 400 | > 400 | > 400 | > 400 | > 400 | > 400 | > 400 | > 400 | > 400 | > 100 | > 100 | > 50 | MIC (Coxsackievirus B4 [6]): > 80 µg/mL; MIC [7]: > 80 µg/mL; Activity (Vero): 400 µg/mL; MIC (Coxsackievirus B4 [18]): > 80 µg/mL; MIC (Punta Toro virus): > 80 µg/mL; EC50 (Human alphaherpesvirus 3 [21]): > 100 µg/mL; EC50 (Human alphaherpesvirus 3 [22]): > 100 µg/mL; MIC (Human respirovirus 3): > 80 µg/mL; MIC [23]: > 80 µg/mL; MIC (Sindbis virus): > 80 µg/mL
Nc1ccn(C[C@@H](CO)OCP(=O)(O)O)c(=O)n1.O.O [CIDOFOVIR] | – | – | – | – | – | – | – | – | > 400 | – | – | – | – | – | – | – | – | 0.075 | 0.64 | ≥ 18 | –
Nc1nc2c(ncn2COC(CO)CO)c(=O)[nH]1 [GANCICLOVIR] | – | – | – | – | – | – | – | > 100 | > 100 | 0.032 (≈ 0.125 µM) | 0.032 (≈ 0.125 µM) | 0.032 (≈ 0.125 µM) | 0.032 (≈ 0.125 µM) | > 100 | > 100 | 2.4 (≈ 9.4 µM) | 2.4 (≈ 9.4 µM) | 0.64 (≈ 2.51 µM) | 1.9 (≈ 7.44 µM) | 87 (≈ 341 µM) | –

Source: ChEMBL document CHEMBL1149790, “Synthesis of some novel thiourea derivatives obtained from 5-[(4-aminophenoxy)methyl]-4-alkyl/aryl-2,4-dihydro-3H-1,2,4-triazole-3-thiones and evaluation as antiviral/anti-HIV and anti-tuberculosis agents” (Eur J Med Chem, 2008)
